Sampled rows, rich in hits. Any-hit rate of the full collection: about 2.9%.
DDE Tn7 FP inh: inhibitors of Tn7 peptide binding to human fibrin DD(E). FP displacement of FITC-Tn7 peptide from fibrin DD(E); 0% = median of compound wells per plate. inhibition, % at 8.3 µM. 370,000 tested, 0.13% active;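 active = inhibition above the mean of compounds falling within the control limits plus 3 SD of them, cut at about 14% in these data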;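 also: 0% = plate median of compound wells and 100% = 10 µM Aha-Tn7 peptide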
Target sequence (P02675 whole entry, looked up): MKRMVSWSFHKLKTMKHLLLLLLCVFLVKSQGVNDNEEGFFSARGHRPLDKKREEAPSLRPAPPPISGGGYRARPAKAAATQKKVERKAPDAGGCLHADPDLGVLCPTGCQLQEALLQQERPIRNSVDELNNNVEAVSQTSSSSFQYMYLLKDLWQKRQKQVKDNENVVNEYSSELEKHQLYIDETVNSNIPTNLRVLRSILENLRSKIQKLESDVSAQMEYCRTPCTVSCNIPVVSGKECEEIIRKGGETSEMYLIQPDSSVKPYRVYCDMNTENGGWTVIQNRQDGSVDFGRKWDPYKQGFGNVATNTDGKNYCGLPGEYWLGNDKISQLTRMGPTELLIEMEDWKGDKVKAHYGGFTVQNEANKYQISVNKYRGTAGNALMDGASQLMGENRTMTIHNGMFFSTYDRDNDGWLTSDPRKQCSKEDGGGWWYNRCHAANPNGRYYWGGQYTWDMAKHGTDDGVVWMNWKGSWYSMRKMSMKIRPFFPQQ
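Measure: % inhibition scaled between sample-field median and high-control FP; Test system: human fibrin DD(E); Quantity: 2 µM final DD(E) protein; Doses: one dose, 8.3 µM nominal; Schedule: compound with protein 10 min, then 3 h after probe, room temperature; Detection: fluorescence polarization; Medium: Tris buffer with calcium and detergent, pH 7.8.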
CRFR2-BP antag: CRF-BP/CRF-R2 complex antagonism; HEK293 CRF-R2/CRF-BP, CRF-induced calcium fluorescence; 350,000 tested, 0.59% active; inhibition, % at 11.8 µM; AID 588475;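 active = inhibition of the ligand-induced calcium signal above about 50% at the single tested concentration, limit read from the data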
NRP1-CendR mod: modulators of CendR peptide binding to human neuropilin-1. O14786. FAM-RPARPAR peptide binding to NRP-1, fluorescence polarization. inhibition, % at 25 µM. 360,000 tested, 0.85% active;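 active = inhibition or corrected inhibition above about 18%, plus a signal ratio from 0.5 to 1.5, limit read from the data, passing the limit was not always enough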
DDE Tn6 FP inh: disrupts Tn6 cyclic peptide binding to fibrin D-Dimer-E complex; AID 720509; inhibition, % at 8.3 µM; 370,000 tested, 0.21% active; Fibrin DD(E) TRITC-Tn6 fluorescence polarization displacement; P02675;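 active = inhibition above a per-campaign cutoff: mean of compounds within control limits plus 3 SD, cut at about 15% in these data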;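 also: 0% = median of all compound wells on the plate and 100% = blocking peptide control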
KLK7 zymogen act: activates the human kallikrein-7 zymogen. activation, % at 7 µM. AID 652039. P49862. purified proKLK7, EDANS-DABCYL substrate fluorescence; 100% is mature enzyme control, 0% vehicle. 370,000 tested, 0.9% active;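 active = activation above the mean of all tested compounds plus 3 SD, computed per campaign excluding outliers beyond control limits, cut at about 13% in these data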
CRFBP-R2 agonist: agonists of human CRF-binding protein/CRF-R2 receptor complex. HEK293 CRF-R2/CRF-BP, calcium dye fluorescence (FLIPR); percent of saturating CRF peptide response. activation, % at 13.2 µM. 350,000 tested, 0.46% active. AID 588473;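 active = activation of at least 50%, plus an integration ratio under a set limit after plate pattern correction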;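 also: plate controls were neutral control wells without compound for no effect and CRF at EC100 for full effect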
An asterisk follows results filed as active; . = not tested or not shown.

SMILES | DDE Tn7 FP inh | CRFR2-BP antag | NRP1-CendR mod | DDE Tn6 FP inh | KLK7 zymogen act | CRFBP-R2 agonist
O=C(Nc1cc(Cl)cc(Cl)c1)c1coc(=O)c(Br)c1 | -9 | 71* | -15 | -1 | -5 | 44
Cc1ccc(S(=O)(=O)c2nnn3c2nc(N2CCOCC2)c2ccccc23)c(C)c1 | -2 | 106* | 10 | 0 | 0 | -1
CCCN(CC1CC1)C(=O)CN1C(=O)C2CCCCN2C(=O)c2ccccc21 (stereo not drawn) | 0 | . | . | -5 | 0 | .
O=C(OCCN1C(=O)c2cccc3c(N4CCOCC4)ccc(c23)C1=O)c1ccc(Cl)cc1Cl | 4 | -161 | 132 | -5 | -4 | 176*
Cc1ccc(S(=O)(=O)N2CCCCC2C(=O)O)s1 (stereo not drawn) | -9 | 10 | 46* | 3 | -1 | -1
CC(Cl)C(=O)c1c(N)n(C)c(=O)n(C)c1=O (stereo not drawn) | . | 1 | 40* | . | . | -2
CCOc1ccccc1N(CC(=O)N1CCC(C)CC1)S(=O)(=O)c1ccc(C)cc1 | 1 | -8 | 0 | -4 | 0 | 0
O=C(CN(CCc1ccccc1)S(=O)(=O)c1ccc(F)cc1)N1CCOCC1 | -4 | . | . | 1 | 0 | .
CCOC(=O)NN1C(=O)c2ccccc2NC12CCCC2 | 2 | 4 | -11 | 2 | 7 | 0
CC(=O)NCCNc1nc(NC(C)C)nc2ccsc12 | 2 | . | 26* | -3 | -1 | .
CCN1CCN(CCCNC(=O)c2cc3c(=O)[nH]c4ccccc4c3s2)CC1 | -3 | -15 | 4 | 1 | 11 | -2
FC(F)(F)c1cccc(NC(=S)NCc2ccc(Cl)cc2)c1 | -2 | 12 | 0 | -1 | 1 | 22
O=C(O)c1ccc(/C=N/Nc2cccc(C(F)(F)F)c2)cc1 | 2 | 76* | -7 | 0 | -1 | 0
COc1ccc(CCC(=O)N2CCCc3ccccc32)cc1 | 0 | 2 | 28* | -6 | 0 | -2
CC(C)[C@H](N)C(=O)N[C@H](C(=O)N1CCC2CCN(S(=O)(=O)c3ccccc3)CC21)C(C)C (stereo partly drawn) | -5 | . | . | 1 | 0 | .
CCOC(=O)c1ccc(NC(=S)N2CCSC2c2ccc(Cl)cc2)cc1 (stereo not drawn) | -3 | -106 | 0 | 5 | 0 | 120*
COc1ccc(OC)c(S(=O)(=O)N2CCc3ccccc32)c1 | 1 | -4 | -4 | 11 | 0 | 1
COc1cccc(-c2cc3onc(-c4ccccc4)c3c(=O)n2C)c1 | -7 | 6 | 18* | -3 | 1 | 3
CCC1OC(=O)C(C)C(OC2C[C@@](C)(OC)C(O)C(C)O2)C(C)C(O[C@@H]2OC(C)CC(N(C)C)C2O)[C@](C)(O)CC(C)C(=NOCOCCOC)C(C)C(O)[C@]1(C)O (stereo partly drawn) | -1 | 89* | -8 | 5 | 0 | -1
COc1ccc(-c2cn(CCO)c(-c3ccc(Cl)nc3)n2)cc1 | -5 | 1 | 18* | 0 | 4 | -2
CCCCCC/C(=N/O)c1ccccn1 | 8 | 59* | 4 | -15 | 0 | -1
CCOc1ccccc1CN1CCNC(=O)C1CC(=O)NCCC1=CCCCC1 (stereo not drawn) | 1 | -16 | 45* | -7 | 0 | 0
COC(=O)[C@]12C[C@H](CC(=O)NCCCCc3ccccc3)C(=O)N(CCC3=CCCCC3)C1=C[C@H](COCc1ccccc1)O[C@@H]2C | 3 | . | . | -8 | 0 | .
Cc1cc(C)cc(Nc2ccc(C(=O)O)cc2N)c1 | 4 | 13 | 18 | 10 | -10 | 0
Cc1occc1C(=O)NC(C)C12CC3CC(CC(C3)C1)C2 (stereo not drawn) | 4 | 52* | -1 | 8 | -1 | -21
SMILES | DDE Tn7 FP inh | CRFR2-BP antag | NRP1-CendR mod | DDE Tn6 FP inh | KLK7 zymogen act | CRFBP-R2 agonist
O=C(NC1CC1)c1ccc(COc2ccc(F)cc2)o1 | -8 | 5 | 25* | -2 | 0 | -2
COc1cc(C2C(C#N)=C(N)OC3=C2C(=O)CCC3)c([N+](=O)[O-])cc1OC (stereo not drawn) | 1 | -6 | -20 | -3 | 25* | 26
CN(CCCOC(=O)c1cc2ccccc2o1)C1CN(Cc2cn(Cc3ccccc3Cl)nn2)S(=O)(=O)C1 (stereo not drawn) | 6 | . | . | -10 | 0 | .
COc1cccc(C2CC(c3cccs3)=NN2C(=S)Nc2ccccc2)c1OC (stereo not drawn) | 5 | 81* | -24 | -14 | -5 | 3
O=C(CC1CCCC1)N[C@H](C(=O)N1CCC[C@H]1C(=O)NC1CCCC1)c1ccccc1 | 1 | . | . | 2 | 0 | .
CC1=CC(C)(C)N(C(=O)c2ccccc2)c2ccc(C)cc21 | 3 | -49 | 4 | 0 | 0 | 67*
CCCCCN1CCCCC(NC(=O)c2ccc3ccccc3c2)C1=O (stereo not drawn) | -1 | . | . | -9 | 0 | .
COc1cc(C=Nn2c(-c3ccccc3F)n[nH]c2=S)ccc1OCc1ccccc1 | -1 | . | . | 5 | 0 | .
COc1ccc(NC(=O)C2Cc3ccccc3CN2C(=O)c2ccccc2)cn1 (stereo not drawn) | 12 | 7 | 25* | 7 | 0 | 4
CC(=O)Nc1c(-c2ccc(C)cc2)nc2ncccn12 | -3 | . | . | 1 | 10 | .
CC(c1c[nH]c2ccccc12)c1cn(C)c2ccccc12 (stereo not drawn) | -12 | . | . | 2 | 0 | .
Cc1c(NC(=O)C2CCCN(S(=O)(=O)c3cccc4ccccc34)C2)c(=O)n(-c2ccccc2)n1C (stereo not drawn) | -6 | . | . | -6 | 0 | .
CCCCOCCCNC(=O)C[C@H]1C(=O)N(Cc2ccc(OC)cc2)C2=CCCC[C@@]21C(=O)OCC | -6 | . | . | -5 | 0 | .
O=C(CN(C(=O)CNC(=O)c1ccco1)c1ccc2c(c1)OCCO2)NC1CCCC1 | 12 | 9 | 21* | 7 | 0 | -1
CC(Oc1ccc(Br)cc1)C(=O)Nc1ccc(S(=O)(=O)NC2=NCCCCC2)cc1 (stereo not drawn) | 4 | -79 | 1 | -6 | 0 | 81*
COC(=O)C1=C(C)N(Cc2ccc(C(F)(F)F)cc2)C(=NCc2ccccc2)NC1c1ccc(C(F)(F)F)cc1 (stereo not drawn) | 0 | . | . | -2 | 0 | .
O=C(COc1ccc(/C=N/NC(=O)c2ccccc2)cc1)Nc1ccc([N+](=O)[O-])cc1 | 5 | -6 | 8 | 1 | 0 | 0
O=C(NCc1ccc(F)cc1)C(=O)NCC1OCCN1C(=O)c1ccc(Cl)cc1 (stereo not drawn) | -3 | 60* | -5 | -2 | 0 | -5
COc1ccc(OCCCC(=O)N2CCCc3ccccc32)cc1 | -3 | 8 | 7 | -9 | 0 | -2
CCCn1cc(C(=O)Nc2ccc(Oc3cccnc3)cc2)c2ccccc21 | -4 | . | . | 0 | 0 | .

Screening results deposited in PubChem by several laboratories.
